Test results published in ChEMBL document CHEMBL1147832, “Flexible synthesis and biological evaluation of novel 5-deoxyadenophorine analogues” (Bioorg Med Chem Lett, 2006).

Key:
Alpha-galactosidase = Alpha-galactosidase (Coffea arabica, UniProt Q5DUH8); test: Inhibition of green coffee alpha galactosidase
[1] = biological target: T1, Beta-galactosidase (Aspergillus niger) (UniProt P29853); test: Inhibition of Aspergillus beta galactosidase at 1 mM
T1 sequence (whole entry): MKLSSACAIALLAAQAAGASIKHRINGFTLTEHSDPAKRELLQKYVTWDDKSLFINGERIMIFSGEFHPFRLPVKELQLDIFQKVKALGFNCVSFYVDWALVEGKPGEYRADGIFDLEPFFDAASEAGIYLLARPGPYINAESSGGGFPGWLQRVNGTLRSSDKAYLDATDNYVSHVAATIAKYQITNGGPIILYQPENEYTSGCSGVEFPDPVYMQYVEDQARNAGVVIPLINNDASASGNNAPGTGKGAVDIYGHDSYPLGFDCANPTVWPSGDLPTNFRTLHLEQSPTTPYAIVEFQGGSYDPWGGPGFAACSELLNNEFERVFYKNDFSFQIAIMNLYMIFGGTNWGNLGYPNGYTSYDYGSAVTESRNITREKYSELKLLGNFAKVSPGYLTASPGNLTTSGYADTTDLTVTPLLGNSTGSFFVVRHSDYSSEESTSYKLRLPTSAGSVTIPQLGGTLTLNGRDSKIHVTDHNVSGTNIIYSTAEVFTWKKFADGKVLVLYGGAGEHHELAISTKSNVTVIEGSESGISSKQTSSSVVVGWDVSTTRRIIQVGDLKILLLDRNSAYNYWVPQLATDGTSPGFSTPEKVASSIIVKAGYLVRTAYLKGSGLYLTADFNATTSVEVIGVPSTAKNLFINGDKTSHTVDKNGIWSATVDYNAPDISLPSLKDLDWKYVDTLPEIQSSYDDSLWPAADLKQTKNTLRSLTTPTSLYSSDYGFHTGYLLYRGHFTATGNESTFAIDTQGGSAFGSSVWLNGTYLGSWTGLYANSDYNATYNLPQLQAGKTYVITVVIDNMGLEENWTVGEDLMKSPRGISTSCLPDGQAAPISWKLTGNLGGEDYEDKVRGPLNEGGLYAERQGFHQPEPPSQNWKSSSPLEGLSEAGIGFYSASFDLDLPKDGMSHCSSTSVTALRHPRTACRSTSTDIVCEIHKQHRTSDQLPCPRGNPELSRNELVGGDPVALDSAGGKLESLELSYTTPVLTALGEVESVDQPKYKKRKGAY
Outline: (§1)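 Commercial enzymes: yeast α-glucosidase, almond β-glucosidase, green coffee bean α-galactosidase, Aspergillus β-galactosidase. Each was run at its optimum pH and temperature with the matching p-nitrophenyl glycoside at a substrate concentration equal to the calculated Km. Inhibitor was at 1 mM final. Low-pH reactions were stopped with 400 mM Na2CO3. Released p-nitrophenol was read at 405 nm, giving % inhibition.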

[2] = Inhibition of yeast alpha glucosidase; parameters: species or system Saccharomyces cerevisiae
Saccharomyces cerevisiae = test: Inhibition of yeast alpha glucosidase at 1 mM; outline: as §1
[3] = biological target: Alpha-galactosidase (Coffea arabica) (UniProt Q5DUH8); test: Inhibition of green coffee alpha galactosidase at 1 mM; outline: as §1
[4] = biological target: T2, Alpha-glucosidase-like (Oryza sativa Japonica Group) (UniProt A0A5S6RD55); test: Inhibition of rice alpha glucosidase at 1 mM
T2 sequence (whole entry): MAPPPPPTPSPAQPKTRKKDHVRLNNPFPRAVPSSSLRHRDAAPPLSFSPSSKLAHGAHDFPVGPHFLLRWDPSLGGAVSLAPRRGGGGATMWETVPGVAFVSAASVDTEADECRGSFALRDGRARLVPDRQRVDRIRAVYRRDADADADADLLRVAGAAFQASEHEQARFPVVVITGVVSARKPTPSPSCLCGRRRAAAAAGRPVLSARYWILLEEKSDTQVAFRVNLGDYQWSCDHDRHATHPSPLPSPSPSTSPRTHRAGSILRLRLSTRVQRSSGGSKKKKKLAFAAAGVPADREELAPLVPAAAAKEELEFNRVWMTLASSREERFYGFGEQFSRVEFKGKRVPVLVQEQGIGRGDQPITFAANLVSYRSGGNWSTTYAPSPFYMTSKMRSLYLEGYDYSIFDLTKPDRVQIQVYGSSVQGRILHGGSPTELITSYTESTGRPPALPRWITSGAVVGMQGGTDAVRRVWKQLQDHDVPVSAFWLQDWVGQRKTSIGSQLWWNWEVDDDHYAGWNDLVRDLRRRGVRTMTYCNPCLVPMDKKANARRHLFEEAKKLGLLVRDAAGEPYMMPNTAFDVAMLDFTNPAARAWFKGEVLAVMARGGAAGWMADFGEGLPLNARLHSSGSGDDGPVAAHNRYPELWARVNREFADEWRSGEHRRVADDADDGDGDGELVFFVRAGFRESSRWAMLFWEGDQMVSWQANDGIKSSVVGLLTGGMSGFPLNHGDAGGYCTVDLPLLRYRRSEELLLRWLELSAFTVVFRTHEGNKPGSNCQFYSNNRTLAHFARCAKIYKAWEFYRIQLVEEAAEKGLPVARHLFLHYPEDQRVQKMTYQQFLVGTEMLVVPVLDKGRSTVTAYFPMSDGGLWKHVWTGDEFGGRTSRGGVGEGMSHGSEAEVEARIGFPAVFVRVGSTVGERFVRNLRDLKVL

Beta-galactosidase = biological target: T3, Beta-galactosidase (Bos taurus, UniProt Q58D55); test: Inhibition of bovine liver beta galactosidase
T3 sequence (Q58D55 whole entry): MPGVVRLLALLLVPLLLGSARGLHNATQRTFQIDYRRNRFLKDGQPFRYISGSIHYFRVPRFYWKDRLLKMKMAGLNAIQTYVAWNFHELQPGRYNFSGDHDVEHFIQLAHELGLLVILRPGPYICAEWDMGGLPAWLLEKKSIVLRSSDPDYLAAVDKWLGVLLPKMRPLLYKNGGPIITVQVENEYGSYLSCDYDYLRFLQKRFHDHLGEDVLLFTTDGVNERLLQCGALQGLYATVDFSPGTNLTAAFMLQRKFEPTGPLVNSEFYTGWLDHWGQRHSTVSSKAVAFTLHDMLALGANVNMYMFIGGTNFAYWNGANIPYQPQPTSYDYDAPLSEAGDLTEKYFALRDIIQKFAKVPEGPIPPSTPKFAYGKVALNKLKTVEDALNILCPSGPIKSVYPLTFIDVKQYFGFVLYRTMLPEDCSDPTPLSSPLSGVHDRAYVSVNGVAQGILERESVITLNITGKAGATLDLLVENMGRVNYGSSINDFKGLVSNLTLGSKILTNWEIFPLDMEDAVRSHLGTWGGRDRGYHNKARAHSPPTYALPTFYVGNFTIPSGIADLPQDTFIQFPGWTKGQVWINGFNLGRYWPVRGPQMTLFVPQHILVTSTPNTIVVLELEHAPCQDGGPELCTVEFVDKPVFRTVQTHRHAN

Chain of Alpha-galactosidase (Q5DUH8 whole entry): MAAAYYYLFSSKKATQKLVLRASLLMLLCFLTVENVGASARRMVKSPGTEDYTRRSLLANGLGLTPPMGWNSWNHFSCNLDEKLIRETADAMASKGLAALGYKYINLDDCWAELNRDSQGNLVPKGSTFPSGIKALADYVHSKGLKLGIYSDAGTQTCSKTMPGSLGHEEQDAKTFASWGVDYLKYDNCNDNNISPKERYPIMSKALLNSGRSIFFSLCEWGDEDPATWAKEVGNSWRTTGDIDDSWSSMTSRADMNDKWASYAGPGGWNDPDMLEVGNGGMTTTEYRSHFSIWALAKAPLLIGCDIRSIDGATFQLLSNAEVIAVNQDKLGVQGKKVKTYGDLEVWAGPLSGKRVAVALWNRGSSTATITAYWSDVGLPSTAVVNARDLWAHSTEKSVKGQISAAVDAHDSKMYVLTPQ
Chain of Alpha-galactosidase (Coffea arabica) (Q5DUH8 as listed by the source): as the sequence (Q5DUH8 whole entry) above

SMILES | Ki (Alpha-galactosidase) | inhibition [1] | Ki [2] | inhibition (Saccharomyces cerevisiae) | inhibition [3] | IC50 (Alpha-galactosidase) | inhibition [4] | IC50 (Beta-galactosidase)
CC[C@@H]1C[C@@H](O)[C@@H](O)[C@@H](CO)N1 | 721 µM | < 40% | 123 µM |  |  |  |  | 
CCC[C@@H]1C[C@H](O)[C@@H](O)[C@@H](CO)N1 |  | < 40% |  | < 40% | < 40% |  |  | 
CC[C@@H]1C[C@H](O)[C@@H](O)[C@@H](CO)N1 |  |  |  |  |  | 6.4 µM | < 40% | 34 µM
CCCC[C@@H]1C[C@H](O)[C@@H](O)[C@@H](CO)N1 |  | < 40% |  | < 40% | < 40% |  |  | 

The remaining lines, values ahead:

Ki (Alpha-galactosidase) | inhibition [1] | Ki [2] | inhibition (Saccharomyces cerevisiae) | inhibition [3] | IC50 (Alpha-galactosidase) | inhibition [4] | IC50 (Beta-galactosidase) | SMILES
141 µM | < 40% | 154 µM |  |  |  |  |  | CCCCCCC[C@@H]1C[C@@H](O)[C@@H](O)[C@@H](CO)N1
 | < 40% |  | < 40% | < 40% |  |  |  | CCCCCCC[C@@H]1C[C@H](O)[C@@H](O)[C@@H](CO)N1
 | < 40% | 196 µM |  | < 40% |  |  |  | CCCCCCCCCCC[C@@H]1C[C@H](O)[C@@H](O)[C@@H](CO)N1
